Assay results reported in publication PMC11144404 (Drug Design, Development and Therapy, 2024).

Key:
[1] = Steady-state plasma pharmacokinetics of HCTZ alone or with henagliflozin; type: in vivo, human
[2] = tested on: healthy Chinese volunteers; test: Safety and tolerability; type: in vivo, human; settings: per treatment period
How it was run: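 12 enrolled healthy Chinese men aged 18–40 y with BMI 19–26 kg/m2. All had normal blood chemistry, haematology, urinalysis, vital signs and hepatitis/HIV serology, and stopped interfering medications 4 weeks before the study. Treatment-emergent adverse events were recorded as events and subjects for each treatment period (multiple-dose monotherapy with each drug, then co-administration). Drug relatedness was assessed.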

[3] = tested on: healthy subjects and patients with T2DM; settings: cited from earlier work
[4] = 2.5 mg dose group; cited from earlier work
[5] = Steady-state plasma pharmacokinetics of henagliflozin alone or with HCTZ; type: in vivo, human

Row | Structure (SMILES) | 90% CI of ratio of geometric means (combination: monotherapy) for AUCτ,ss ([1]; HCTZ, compared with bioequivalence interval) | Decrease of Css,max by co-administration ([1]; co-administration with henagliflozin vs HCTZ alone) [%] | All TEAEs, number of subjects ([2]; of 12 subjects) | Diarrhea, number of subjects ([2]; of 12 subjects) | Drug-related TEAEs, number of subjects ([2]; of 12 subjects) | Eczema, number of subjects ([2]; of 12 subjects) | Subjects reporting TEAEs ([2]; of 12 subjects) [%] | Thirst, number of subjects ([2]; of 12 subjects) | Dizziness, number of subjects ([2]; of 12 subjects) | All TEAEs, number of subjects ([2]; of 12 subjects, listed as henagliflozin) | All TEAEs, number of events ([2]; figure in brackets) | Drug-related TEAEs, number of events ([2]; figure in brackets) | Benefit of 20 mg group compared with 5 mg and 10 mg groups (PK/PD) ([3]; 5–20 mg dosing range, healthy subjects and patients with T2DM) | Effect on blood glucose, blood electrolytes, or blood pressure ([3]; healthy people) | Difference in AUC0-24h and Cmax between males and females [4] | Increase of Css,max by co-administration ([5]; co-administration with HCTZ vs henagliflozin alone) [%] | 90% CI of ratio of geometric means (combination: monotherapy) for AUCτ,ss ([5]; henagliflozin, compared with bioequivalence interval)
1 | NS(=O)(=O)c1cc2c(cc1Cl)NCNS2(=O)=O [HCTZ, Hydrochlorothiazide] | within the bioequivalence interval of 0.80–1.25 | 19.41 | 11 | 2(2) | 11 | 0(0) | 91.7 | 10(10) |  |  |  |  |  |  |  |  | 
2 | CCOc1ccc(Cc2cc([C@@]34OC[C@@](CO)(O3)[C@@H](O)[C@H](O)[C@H]4O)ccc2Cl)cc1F [Henagliflozin] |  |  | 4(4) | 2(2) |  | 1(1) | 33.3 |  | 1(1) | 4 | four | all TEAEs were considered to be related to henagliflozin | no significant benefit | no effect | no statistical difference | 24.32 | fell between 0.80 and 1.25
